Structures are written as SMILES.

Chain of Homeobox protein Nkx-2.5 (Mus musculus) (P42582 whole entry): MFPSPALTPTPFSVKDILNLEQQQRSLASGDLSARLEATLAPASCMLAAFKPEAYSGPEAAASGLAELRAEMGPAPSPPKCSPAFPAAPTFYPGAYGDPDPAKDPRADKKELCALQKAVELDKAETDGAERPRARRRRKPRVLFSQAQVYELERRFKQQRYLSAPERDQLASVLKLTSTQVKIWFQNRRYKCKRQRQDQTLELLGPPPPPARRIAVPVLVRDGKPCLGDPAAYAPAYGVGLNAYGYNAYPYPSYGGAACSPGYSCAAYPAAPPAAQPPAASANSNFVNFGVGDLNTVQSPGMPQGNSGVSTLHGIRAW

In the first series the target is Transcription factor GATA-4 (Mus musculus) (UniProt Q08369). The series is described as follows: Modulation of mouse GATA4 expressed in Chlorocebus aethiops COS1 cells harboring NP-112 reporter gene assessed as BNP promoter-driven transcriptional activity at 10 uM after 24 hrs by luciferase reporter gene assay relative to control.
Chain of Transcription factor GATA-4 (Mus musculus) (Q08369 whole entry): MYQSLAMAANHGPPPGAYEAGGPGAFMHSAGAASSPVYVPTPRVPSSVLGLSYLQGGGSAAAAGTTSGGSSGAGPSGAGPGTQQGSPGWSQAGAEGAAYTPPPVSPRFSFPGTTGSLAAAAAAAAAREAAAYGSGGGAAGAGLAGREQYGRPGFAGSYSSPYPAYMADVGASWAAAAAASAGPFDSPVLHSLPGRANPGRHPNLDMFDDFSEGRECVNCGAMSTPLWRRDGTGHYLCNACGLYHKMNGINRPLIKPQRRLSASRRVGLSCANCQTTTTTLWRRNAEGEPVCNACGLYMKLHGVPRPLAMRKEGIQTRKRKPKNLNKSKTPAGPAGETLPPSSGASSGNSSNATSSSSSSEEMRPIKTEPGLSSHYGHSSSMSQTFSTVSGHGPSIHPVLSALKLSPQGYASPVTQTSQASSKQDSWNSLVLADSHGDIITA
Conditions: not given
The class given is cell-based. The method, boiled down: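 GATA reporter assay: COS-1 cells (14 000/well, overnight) transfected 6 h serum/antibiotic-free with NP-112 reporter (tandem GATA sites plus rat BNP minimal promoter, 100 ng/well) and pMT2-GATA4 (25 ng/well), Fugene 6 1:3. Treated 24 h with compound or 0.1% DMSO. Luminescence read; triplicates, Grubbs outliers removed, % of control.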
Background: A reporter such as luciferase makes a cellular process visible.
`CCN(CC)c1ccc(N(C)C(=O)c2c(-c3ccccc3)noc2C)cc1`: the Activity was found to be 99%.

In the case of `CCN(CC)c1ccc(NC(=O)c2c(-c3coc(C)n3)noc2C)cc1`, the Activity worked out at 110%.

As for `CCN(CC)c1ccc(NC(=O)c2c(C)nc3ccccn23)cc1`, the Activity was 94%.

For `CCN(CC)c1ccc(NC(=O)c2c(-n3cccc3)sc(C)c2C)cc1`, the Activity turned out to be 66%.

Turning to `CCN(CC)c1ccc(NC(=O)c2c(-c3ccccc3Cl)noc2C)cc1`, the Activity came out at 110%.

As to `CCN(CC)c1ccc(NC(=O)c2c(-c3cc(C)on3)noc2C)cc1`, the Activity was found to be 100%.

In a further series the target is GATA4/NKX2-5 (Mus musculus) (UniProt Q08369+P42582). The series is described as follows: Modulation of mouse GATA4/mouse NKX2-5 protein-protein interaction expressed in Chlorocebus aethiops COS1 cells harboring 3xHA reporter gene assessed as transcriptional synergy at 10 uM after 24 hrs by luciferase reporter gene assay relative to control. The class given is cell-based.
Conditions: not given
The method, boiled down:
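COS-1 cells seeded 14 000/well, grown overnight, then transfected for 6 h in serum- and antibiotic-free medium with pGL3-3xHA reporter (three NKX2-5 sites, 100 ng/well) plus pMT2-GATA4 and pMT2-NKX2-5 (total 50 ng/well), Fugene 6 at 1:3 DNA/reagent. Compound or 0.1% DMSO vehicle for 24 h, then luminescence read. Triplicates, Grubbs outliers removed, expressed as % of control.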
In the case of `CCN(CC)c1ccc(NC(=O)c2ccnc(C(F)(F)F)c2)cc1`, the Activity came to 84%.

In the case of `CCCOC(=O)c1ccc(OCc2c(-c3ccccc3)noc2C)cc1`, the Activity came to 110%.

As to `CCN(CC)c1ccc(NC(=O)c2cc(-c3ccc(Br)cc3)oc2C(F)(F)F)cc1`, the Activity came out at 85%.

On to `CCN(CC)c1ccc(NC(=O)c2c(-c3c(Cl)cccc3Cl)noc2C)cc1`, for which the Activity worked out at 110%.

`CCN(CC)c1ccc(N(C)C(=O)c2c(-c3ccccc3)noc2C)cc1`: the Activity amounted to 97%.

Consider `CCN(CC)c1ccc(NC(=O)c2c(C(F)(F)F)nn(C)c2Oc2ccccc2)cc1`, for which the Activity turned out to be 68%.

In the case of `Cc1onc(-c2ccccc2)c1COc1ccc([N+](=O)[O-])cc1`, the Activity came to 85%.

Turning to `CCN(CC)c1ccc(NC(=O)c2ccsc2)cc1`, the Activity came to 110%.

For the compound `CCN(CC)c1ccc(N(Cc2ccccc2)C(=O)c2c(-c3ccccc3)noc2C)cc1`, the Activity was determined as 66%.

With `CCN(CC)c1ccc(CN(C)c2c(-c3ccccc3)noc2C)cc1`, the Activity stood at 82%.

`CCN(CC)c1ccc(CN(C(=O)Nc2ccc(C#N)cc2)c2c(-c3ccccc3)noc2C)cc1`: the Activity is 85%.

`CCN(CC)c1ccc(NC(=O)c2c(-c3coc(C)n3)noc2C)cc1`: the Activity worked out at 100%.

Turning to `CCN(CC)c1ccc(NC(=O)c2c(-c3ccccc3)nnn2CCOC)cc1`, the Activity came out at 91%.

For the compound `Cc1onc(-c2ccccc2)c1C(=O)Nc1ccc(OCCN2CCOCC2)cc1`, the Activity was determined as 97%.

On to `CCN(CC)c1ccc(N(Cc2c(-c3ccccc3)noc2C)C(C)=O)cc1`, for which the Activity came out at 80%.

In the case of `CCN(CC)c1ccc(NC(=O)c2nnn(C)c2-c2ccccc2)cc1`, the Activity was found to be 78%.

For `Cc1onc(-c2ccccc2)c1C(=O)Nc1ccc(C(=O)OCCN(C)C)cc1`, the Activity worked out at 110%.

`CCN(CC)c1ccc(NC(=O)c2c(C)nc3ccccn23)cc1`: the Activity worked out at 78%.

With `Cc1onc(-c2ccccc2)c1C(=O)Nc1ccc(N(C)C)cc1`, the Activity is 99%.

With `CCN(CC)c1ccc(NC(=O)c2c(-n3cccc3)sc(C)c2C)cc1`, the Activity turned out to be 79%.

Take `CCN(CC)c1ccc(NC(=O)c2ccoc2CCc2cccs2)cc1`: the Activity stood at 100%.

For `CCN(CC)c1ccc(NC(=O)c2c(-c3ccccc3Cl)noc2C)cc1`, the Activity was 88%.

In the case of `Cc1onc(-c2ccccc2)c1C(=O)Nc1ccc2c(c1)C(=O)CC2`, the Activity amounted to 79%.

For the compound `CCN(CC)c1ccc(N(CCF)C(=O)c2c(-c3ccccc3)noc2C)cc1`, the Activity worked out at 79%.

Consider `CCN(CCO)c1ccc(NC(=O)c2c(-c3ccccc3)noc2C)cc1`, for which the Activity turned out to be 67%.

Regarding `Cc1onc(-c2ccccc2)c1COc1ccc(C(=O)OCC(C)C)cc1`, the Activity worked out at 99%.

Consider `CCN(CC)c1ccc(/N=C/c2c(-c3ccccc3)noc2C)cc1`, for which the Activity came to 100%.

For the compound `CCN(CC)c1ccc(NC(=O)c2c(-c3ccccc3)nnc3ccccc23)cc1`, the Activity was found to be 87%.

`CCN(CC)c1ccc(NC(=O)c2ncoc2-c2ccco2)cc1`: the Activity is 120%.

With `CCN(CC)c1ccc(NC(=O)c2c(-c3ccc(Br)cc3)noc2C)cc1`, the Activity came to 70%.

As to `CCC(O)c1ccc(OCc2c(-c3ccccc3)noc2C)cc1` (racemic), the Activity came out at 87%.

Take `CCN(CC)c1ccc(NC(=O)c2c(-c3cc(C)on3)noc2C)cc1`: the Activity was found to be 100%.

On to `CCN(CC)c1ccc(NC(=O)c2c(-c3ccccc3)nnn2C)cc1`, for which the Activity came out at 84%.

Consider `Cc1onc(-c2ccccc2)c1COc1ccc(C(=O)N(C)CCCO)cc1`, for which the Activity is 100%.

In the case of `CCN(c1ccc(NC(=O)c2c(-c3ccccc3)noc2C)cc1N)C(C)C`, the Activity stood at 76%.

Turning to `CCN(CC)c1ccc(NC(=O)c2c(-c3ccccc3[N+](=O)[O-])noc2C)cc1`, the Activity is 84%.

With `CC[N+](C)(c1ccc(NC(=O)c2c(-c3ccccc3)noc2C)cc1)C(C)C` (configuration not stated), the Activity stood at 83%.

With `CCN(CC)c1ccc(NCc2c(-c3ccccc3)noc2C)cc1`, the Activity turned out to be 100%.

Consider `CCN(c1ccc(NC(=O)c2c(-c3ccccc3)noc2C)cc1[N+](=O)[O-])C(C)C`, for which the Activity was 75%.

For the compound `CCN(CC)c1ccc(NC(=O)c2c(-c3cc(Br)cs3)noc2C)cc1`, the Activity worked out at 89%.

Consider `CCN(CC)c1ccc(NC(=O)c2nn(-c3ccccc3)nc2C)cc1`, for which the Activity came to 100%.

`CCN(CC)c1ccc(NC(=O)c2cnn(C)c2-c2ccccc2)cc1`: the Activity turned out to be 62%.

On to `CCN(CC)c1ccc(NC(=O)c2c(-c3ccc([N+](=O)[O-])cc3)noc2C)cc1`, for which the Activity is 100%.

Regarding `CCN(CC)c1ccc(/N=C(\SCCF)c2c(-c3ccccc3)noc2C)cc1`, the Activity was 110%.

With `CCN(CC)c1ccc(NC(=O)c2c(-c3c(Cl)ccc([N+](=O)[O-])c3Cl)noc2C)cc1`, the Activity was 66%.

`Cc1onc(-c2ccccc2)c1COc1ccc(C(=O)OCc2ccoc2)cc1`: the Activity stood at 100%.

Consider `CCN(CC)c1ccc(NC(=O)c2c(-c3ccc(-c4ccc(F)cc4)cc3)noc2C)cc1`, for which the Activity was 110%.

In the case of `CCN(CC)c1ccc(NS(=O)(=O)c2c(-c3ccccc3)noc2C)cc1`, the Activity was found to be 98%.

For the compound `CCN(CC)c1ccc(NC(=O)c2c(-c3ccccc3)noc2C)cc1Cl`, the Activity is 69%.

Regarding `CCN(CC)c1ccc(NC(=O)C2CCCC2)cc1`, the Activity is 110%.

Consider `CCN(CC)C(=O)c1ccc(OCc2c(-c3ccccc3)noc2C)cc1`, for which the Activity came to 92%.

Regarding `CCN(CC)c1ccc(/C=N/c2c(-c3ccccc3)noc2C)cc1`, the Activity came to 96%.

`CCN(CC)c1ccc(N(C)C(=S)c2c(-c3ccccc3)noc2C)cc1`: the Activity is 91%.

On to `Cc1cc(NC(=O)c2c(-c3ccccc3)noc2C)ccc1C(C)C`, for which the Activity was 93%.

As for `CCN(CC)c1ccc(NC(=O)c2c(SC)nsc2SC)cc1`, the Activity worked out at 110%.

In the case of `Cc1onc(-c2cccc([N+](=O)[O-])c2)c1C(=O)Nc1ccc(N(C)C)cc1`, the Activity worked out at 100%.

In the case of `CCN(CC)c1ccc(NC(=O)c2c(-c3ccccn3)noc2C)cc1`, the Activity stood at 100%.

Consider `COC(=O)c1ccc(NC(=O)c2c(-c3ccccc3)noc2C)cc1`, for which the Activity came to 92%.

Turning to `C#Cc1ccc(NC(=O)c2c(-c3ccccc3)noc2C)cc1`, the Activity was found to be 84%.

On to `CCN(CC)c1ccc(/N=C(\SC)c2c(-c3ccccc3)noc2C)cc1`, for which the Activity is 86%.

As to `Cc1onc(-c2ccccc2)c1C(=O)Nc1ccc(C(=O)O)cc1`, the Activity is 98%.

In the case of `CCN(CC)c1ccc(NC(=O)c2c[nH]nc2-n2cnnn2)cc1`, the Activity was 110%.

With `CCN(CC)c1ccc(NC(=S)c2c(-c3ccccc3)noc2C)cc1`, the Activity was 99%.

`CCN(CC)c1ccc(C(=O)Nc2c(-c3ccccc3)noc2C)cc1`: the Activity was determined as 94%.

Consider `Cc1onc(-c2ccccc2)c1C(=O)Nc1ccc(C(=O)OCC#N)cc1`, for which the Activity is 90%.

For `CCN(CC)c1ccc(NC(=O)c2ncoc2-c2ccccc2)cc1`, the Activity stood at 110%.

The next series concerns the target Homeobox protein Nkx-2.5 (Mus musculus) (UniProt P42582). The experiment in a line: Modulation of mouse NKX2-5 expressed in Chlorocebus aethiops COS1 cells harboring 3xHA reporter gene assessed as protein-induced transcriptional activity at 10 uM after 24 hrs by luciferase reporter gene assay relative to control.
Conditions: not given
The class given is cell-based. The method, boiled down: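 COS-1 cells seeded 14 000/well and grown overnight. Transfection for 6 h in serum- and antibiotic-free medium with pGL3-3xHA reporter (100 ng/well) and pMT2-NKX2-5 (25 ng/well), Fugene 6 1:3. Compound or 0.1% DMSO vehicle for 24 h, then luciferase luminescence. Triplicate wells with Grubbs outlier removal, % of control.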
As to `CCN(CC)c1ccc(N(C)C(=O)c2c(-c3ccccc3)noc2C)cc1`, the Activity was determined as 100%.

Regarding `CCN(CC)c1ccc(NC(=O)c2c(-c3coc(C)n3)noc2C)cc1`, the Activity was 86%.

Take `CCN(CC)c1ccc(NC(=O)c2c(C)nc3ccccn23)cc1`: the Activity worked out at 86%.

As for `CCN(CC)c1ccc(NC(=O)c2c(-n3cccc3)sc(C)c2C)cc1`, the Activity came out at 90%.

Consider `CCN(CC)c1ccc(NC(=O)c2c(-c3ccccc3Cl)noc2C)cc1`, for which the Activity is 97%.

Turning to `CCN(CC)c1ccc(NC(=O)c2c(-c3cc(C)on3)noc2C)cc1`, the Activity was 87%.

The test system of a further series is COS-1. The series is described as follows: Induction of necrosis in Chlorocebus aethiops COS1 cells assessed as LDH release at 1 to 30 uM after 24 hrs by LDH assay relative to control. The class given is cell-based. As to conditions: cos-1, 24 h. An outline of the steps: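 COS-1 cells in DMEM with 10% FBS at 37 °C, 5% CO₂, plated 10 000/well and exposed next day to 1–30 μM for 24 h. Medium samples mixed with NAD, iodonitrotetrazolium, lactate and phenazine methosulfate in 0.2 M Tris-HCl pH 8.2, 30 min at room temperature. Stopped with acetic acid, A490 read and normalized to maximal and spontaneous release.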
Background: LDH leaks from cells whose membrane has failed.
For `CCN(CC)c1ccc(NCc2c[nH]nc2-c2cc(F)cc(F)c2)cc1`, the Activity is given as less than 8%.

For the compound `CCN(CC)c1ccc(NC(=O)c2c[nH]nc2-c2ccccc2)cc1`, the Activity is given as less than 8%.

Consider `Cc1onc(-c2ccccc2)c1C(=O)Nc1ccc(OCc2ccccc2)cc1`, for which the Activity is recorded as less than 8%.

`CCN(CC)c1ccc(NC(=O)c2ccnn2-c2ccccc2)cc1`: the Activity is given as less than 8%.

Consider `CCCn1nnc(-c2ccccc2)c1C(=O)Nc1ccc(N(CC)CC)cc1`, for which the Activity is less than 8%.

On to `CC[N+](O)(CC)c1ccc(NC(=O)c2c(-c3ccccc3)noc2C)cc1.O=C([O-])c1cccc(Cl)c1`, for which the Activity is listed as less than 8%.

`CN(C)c1ccc(NCc2c[nH]nc2-c2ccc(F)cc2)cc1`: the Activity is listed as less than 8%.

Turning to `CCN(CC)c1ccc(/C=N/c2c(-c3ccccc3)noc2C)c(O)c1`, the Activity was less than 8%.

Consider `COc1ccc(-c2cc(N)nn2C(=O)c2c(-c3ccccc3)noc2C)cc1`, for which the Activity is on record as less than 8%.
